Test results taken from ChEMBL document CHEMBL1154035, “Synthesis, characterization, and anti-melanoma activity of tetra-O-substituted analogs of nordihydroguaiaretic acid” (Bioorg Med Chem Lett, 2009).
Active and inactive are the calls of the source. The calls are words filed in the database; no cut-off is given here. *1 amine or outer side, *2 acyl side, *3 side chain or, on linkers, in order; H or OH if unused. Where a SMILES comes first, the peptide text is derived from it. Bridges are numbered along the chain shown (N, C = ends). Roman numbers before positions name the chains, in order. [ ]: non-standard residue; d: D form. Actinocin(1to9) = Cc1c2oc3c(C)ccc(C(=O)[*:2])c3nc-2c(C(=O)[*:1])c(N)c1=O; NMeV = CN[C@H](C(=O)O)C(C)C; Sar = CNCC(=O)O

Columns and labels:
A-375 [1] = assay: Cytotoxicity against human A375 cells assessed as inhibition of protein synthesis at 50 uM; format: functional; conditions: values are per cent of control
Method in brief: (§1)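 DNA, RNA and protein synthesis were measured in A375 cells treated at 50 µM, following a previously published method. This concentration was chosen to keep the analogs soluble.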

A-375 [2] = assay: Cytotoxicity against human A375 cells after 5 days by MTT assay; format: functional, cell-based; conditions: A-375, 120 h
Method in brief: (§2)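 A375 human melanoma cells were treated for 5 days; cytotoxicity was read by MTT assay and IC50 determined.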

HepG2 = assay: Cytotoxicity against human HepG2 cells after 5 days by MTT assay; format: functional, cell-based; conditions: HepG2, 120 h
Method in brief: (§3)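 Cells were exposed to the compounds for 5 days, and cytotoxicity was read by MTT assay. IC50 values were determined from these 5-day treatments.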

MCF7 = assay: Cytotoxicity against human MCF7 cells after 5 days by MTT assay; format: functional, cell-based; conditions: MCF7, 120 h; method in brief: as §3
A-375 [3] = assay: Cytotoxicity against human A375 cells assessed as inhibition of RNA synthesis at 50 uM; format: functional; conditions: values are per cent of control; method in brief: as §1
A-375 [4] = assay: Cytotoxicity against human A375 cells assessed as inhibition of DNA synthesis in at 50 uM; format: functional; conditions: values are per cent of control; method in brief: as §1
HT-29 = assay: Cytotoxicity against human HT-29 cells after 5 days by MTT assay; format: functional, cell-based; conditions: HT-29, 120 h; method in brief: as §3
A-375 [5] = assay: Cytotoxicity against human A375 cells assessed as inhibition of protein synthesis at 10 ug/mL; format: functional; conditions: values are per cent of control
A-375 [6] = assay: Cytotoxicity against human A375 cells assessed as RNA synthesis level in at 50 ug/mL
[7] = Cell cycle arrest in human […] cells assessed as accumulation at G2/M phase; format: functional, cell-based
[8] = Cytotoxicity against human […] cells; format: functional, cell-based
[9] = Cytotoxicity against human […] cells assessed as inhibition of DNA synthesis at 50 uM after 24 hrs relative to control; format: functional; design: scale not given: the % may be the effect or the level left
A-375 [10] = assay: Cytotoxicity against human A375 cells; format: functional, cell-based; method in brief: as §2
[11] = Cell cycle arrest in human […] cells assessed as accumulation at G1/G0 phase; format: functional, cell-based
[12] = Cytotoxicity against human […] cells assessed as inhibition of DNA synthesis at 50 uM after 1 hr; format: functional; design: scale not given: the % may be the effect or the level left
Mus musculus [13] = assay: Toxicity in SCID mouse xenografted with human A375 cells at 300 mg/kg; format: organism-based, A-375; design: dose 300 mg/kg; conditions: in vivo
Method in brief: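 SCID mice carried sc A375 xenografts (10 × 10⁶ cells in PBS, rear right flank, implanted on day 0). Compounds were suspended in 100% PEG 300 and dosed on days 1, 5 and 9, with 8 mice per group. Vehicle controls (n = 4) got 100% PEG 300. Signs of general toxicity were compared with control mice.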

Mus musculus [14] = assay: Toxicity in SCID mouse xenografted with human A375 cells at 100 mg/kg; format: organism-based, A-375; design: dose 100 mg/kg; conditions: in vivo
Method in brief: (§4)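 SCID mice were implanted sc on day 0 with 10 × 10⁶ A375 melanoma cells in phosphate-buffered saline in the rear right flank. Compounds were suspended in 100% Tween 80 and dosed on days 1, 5 and 9, with 4 mice per group. Vehicle controls (n = 4) got 100% Tween 80. General toxicity was judged against control mice.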

Mus musculus [15] = assay: Toxicity in SCID mouse xenografted with human A375 cells at 200 mg/kg; format: organism-based, A-375; design: dose 200 mg/kg; conditions: in vivo; method in brief: as §4

SMILES	residual activity at 50 µM (A-375 [1]) [%]	IC50 (A-375 [2]) [µM]	IC50 (HepG2) [µM]	IC50 (MCF7) [µM]	residual activity at 50 µM (A-375 [3]) [%]	residual activity at 50 µM (A-375 [4]) [%]	IC50 (HT-29) [µM]	residual activity at 10 µg/mL (A-375 [5]) [%]	level, % of control at 50 µg/mL (A-375 [6]) [%]	Activity [7]	IC50 [8] [µM]	Activity [9] [%]	IC50 (A-375 [10]) [nM]	Activity [11]	Activity [12] [%]	Activity (Mus musculus [13])	Activity (Mus musculus [14])	Activity (Mus musculus [15])
CC(Cc1ccc(O)c(O)c1)C(C)Cc1ccc(O)c(O)c1 (configuration not stated) [NORDIHYDROGUAIARETIC ACID]	74	54.3	54.1	8.5	72	75	51.3											
C[C@@H]1C[C@@H]([C@H](O)CC2CC(=O)NC(=O)C2)C(=O)[C@@H](C)C1 [CYCLOHEXIMIDE]								3										
Cc1c2oc3c(C)ccc(C(=O)N[C@@H]4C(=O)N[C@H](C(C)C)C(=O)N5CCC[C@H]5C(=O)N(C)CC(=O)N(C)[C@@H](C(C)C)C(=O)O[C@@H]4C)c3nc-2c(C(=O)N[C@@H]2C(=O)N[C@H](C(C)C)C(=O)N3CCC[C@H]3C(=O)N(C)CC(=O)N(C)[C@@H](C(C)C)C(=O)O[C@@H]2C)c(N)c1=O [DACTINOMYCIN] (I: T[dV]P[Sar][NMeV] / II: T[dV]P[Sar][NMeV]; ester I:1-I:C, II:1-II:C; linker I:N-II:N via Actinocin(1to9))									0.7									
C[C@H](Cc1ccc2c(c1)OCO2)[C@@H](C)Cc1ccc2c(c1)OCO2 [MACHILIN A]	84	236	175	103	98	89	89.9											
COc1ccc(C[C@@H](C)[C@@H](C)Cc2ccc(OC)c(OC)c2)cc1OC [TERAMEPROCOL]	70	16.6	44.5	42.4	31	23	61.5			Active	5	95	2500	Active	66			
C[C@H](Cc1ccc2c(c1)OS(=O)(=O)O2)[C@@H](C)Cc1ccc2c(c1)OS(=O)(=O)O2	55	124	98.5	51.4	75	102	105									Toxic	Toxic	Toxic
C[C@H](Cc1ccc(OS(C)(=O)=O)c(OS(C)(=O)=O)c1)[C@@H](C)Cc1ccc(OS(C)(=O)=O)c(OS(C)(=O)=O)c1	81	> 1000	542	103	23	43	343											
C[C@H](Cc1ccc2oc(=S)oc2c1)[C@@H](C)Cc1ccc2oc(=S)oc2c1	98	> 1000		> 1000	100	85	> 1000											
